Measured values reported in ChEMBL document CHEMBL1158679, “Synthetic analogues of irlbacholine: a novel antifungal plant metabolite isolated from Irlbachia alata” (1999).
Values after ≈ are worked out from the molar mass of the structure shown.

Tests used:
Type in all cases: functional
Candida albicans [1] = experiment: Antifungal activity against Candida albicans ATCC 10259 by standard microdilution method
Outline: (§1)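 Minimum inhibitory concentration measured by standard broth microdilution in 96-well microplates against the named yeast strain.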

Cryptococcus neoformans [2] = experiment: Antifungal activity against Cryptococcus neoformans ATCC 36556 by standard microdilution method; outline: as §1
Aspergillus fumigatus = experiment: Antifungal activity against Aspergillus fumigatus ATCC 13073 by standard microdilution method
Outline: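 MIC read from a 96-well microplate broth microdilution run by the standard method, with Sabouraud dextrose broth as the medium for A. fumigatus ATCC 13073.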

Candida albicans [3] = experiment: Antifungal activity against Candida albicans B311 by standard microdilution method; outline: as §1
Candida albicans [4] = experiment: Antifungal activity against Candida albicans 572-27 by standard microdilution method; outline: as §1
Cryptococcus neoformans [5] = experiment: Antifungal activity against Cryptococcus neoformans 96-69 by standard microdilution method

MIC (Candida albicans [1]) | MIC (Cryptococcus neoformans [2]) | MIC (Aspergillus fumigatus) | MIC (Candida albicans [3]) | MIC (Candida albicans [4]) | MIC (Cryptococcus neoformans [5]) | SMILES
1.25 µg/mL (≈ 1.86 µM) | 0.04 µg/mL (≈ 0.0594 µM) | 0.08 µg/mL (≈ 0.119 µM) | 1 µg/mL (≈ 1.49 µM) | 1 µg/mL (≈ 1.49 µM) | 0.5 µg/mL (≈ 0.743 µM) | C[N+](C)(C)CCOP(=O)([O-])OCCCCCCCCCCCCCCCCCCCCCCOP(=O)([O-])OCC[N+](C)(C)C
125 µg/mL (≈ 299 µM) | 62.5 µg/mL (≈ 149 µM) | > 500 µg/mL | 250 µg/mL (≈ 598 µM) | 250 µg/mL (≈ 598 µM) | 125 µg/mL (≈ 299 µM) | O=P(O)(O)OCCCCCCCCCCCCCCCCOP(=O)(O)O
500 µg/mL | 250 µg/mL |  | 500 µg/mL | 500 µg/mL | 500 µg/mL | CCCCCCCCCCCCCCCCCCCCCCOP(=O)(O)OCC[N+](C)(C)C.[Cl-]
250 µg/mL (≈ 446 µM) | 250 µg/mL (≈ 446 µM) |  | 250 µg/mL (≈ 446 µM) | 250 µg/mL (≈ 446 µM) | 250 µg/mL (≈ 446 µM) | C[N+](C)(C)CCOP(=O)([O-])OCCCCCCCCCCCCCCOP(=O)([O-])OCC[N+](C)(C)C
125 µg/mL (≈ 484 µM) | 62.5 µg/mL (≈ 242 µM) | > 500 µg/mL | 250 µg/mL (≈ 967 µM) | 250 µg/mL (≈ 967 µM) | 62.5 µg/mL (≈ 242 µM) | OCCCCCCCCCCCCCCCCO
> 500 µg/mL | 500 µg/mL (≈ 811 µM) |  |  | > 500 µg/mL | > 500 µg/mL | C[N+](C)(C)CCOP(=O)([O-])OCCCCCCCCCCCCCCCCCCOP(=O)([O-])OCC[N+](C)(C)C
7.8 µg/mL | 1 µg/mL |  | 7.8 µg/mL | 3.9 µg/mL | 0.5 µg/mL | C[N+](C)(C)CCOP(=O)(O)OCCCCCCCCCCCCCCCl.[Cl-]
0.5 µg/mL | 0.5 µg/mL |  | 1 µg/mL | 1 µg/mL | 0.5 µg/mL | CCCCCCCCCCCCCCCCOP(=O)(O)OCC[N+](C)(C)C.[Cl-]
> 500 µg/mL | 500 µg/mL (≈ 698 µM) |  |  | > 500 µg/mL | 500 µg/mL (≈ 698 µM) | O=P(O)(OCCBr)OCCCCCCCCCCCCCCCCCCCCCCOP(=O)(O)OCCBr
0.5 µg/mL | 0.5 µg/mL | 3.1 µg/mL | 1 µg/mL | 1 µg/mL | 0.5 µg/mL | C[N+](C)(C)CCOP(=O)(O)OCCCCCCCCCCCCCCCCCl.[Cl-]
31.2 µg/mL (≈ 44.5 µM) | 3.9 µg/mL (≈ 5.56 µM) |  | 62.5 µg/mL (≈ 89.2 µM) | 62.5 µg/mL (≈ 89.2 µM) | 7.8 µg/mL (≈ 11.1 µM) | C[N+](C)(C)CCOP(=O)([O-])OCCCCCCCCCCCCCCCCCCCCCCCCOP(=O)([O-])OCC[N+](C)(C)C
250 µg/mL (≈ 497 µM) | 62.5 µg/mL (≈ 124 µM) | > 500 µg/mL | 250 µg/mL (≈ 497 µM) | 250 µg/mL (≈ 497 µM) | 125 µg/mL (≈ 249 µM) | O=P(O)(O)OCCCCCCCCCCCCCCCCCCCCCCOP(=O)(O)O
125 µg/mL (≈ 212 µM) | 125 µg/mL (≈ 212 µM) | 25 µg/mL (≈ 42.5 µM) | 250 µg/mL (≈ 425 µM) | 125 µg/mL (≈ 212 µM) | 125 µg/mL (≈ 212 µM) | C[N+](C)(C)CCOP(=O)([O-])OCCCCCCCCCCCCCCCCOP(=O)([O-])OCC[N+](C)(C)C
62.5 µg/mL (≈ 98.8 µM) | 62.5 µg/mL (≈ 98.8 µM) |  | 125 µg/mL (≈ 198 µM) | 125 µg/mL (≈ 198 µM) | 125 µg/mL (≈ 198 µM) | O=P(O)(OCCBr)OCCCCCCCCCCCCCCCCOP(=O)(O)OCCBr
125 µg/mL (≈ 516 µM) | 62.5 µg/mL (≈ 258 µM) | > 500 µg/mL | 250 µg/mL (≈ 1030 µM) | 250 µg/mL (≈ 1030 µM) | 125 µg/mL (≈ 516 µM) | CCCCCCCCCCCCCCCCO [CETYL ALCOHOL]
1.25 µg/mL | 0.04 µg/mL | 0.08 µg/mL | 0.5 µg/mL | 0.5 µg/mL | 0.5 µg/mL | C[N+](C)(C)CCOP(=O)([O-])OCCCCCCCCCCCCCCCCCCCCCCOP(=O)([O-])OCC[N+](C)(C)C.Cl
500 µg/mL (≈ 939 µM) | 250 µg/mL (≈ 469 µM) |  | 500 µg/mL (≈ 939 µM) | 500 µg/mL (≈ 939 µM) | 250 µg/mL (≈ 469 µM) | C[N+](C)(C)CCOP(=O)([O-])OCCCCCCCCCCCCOP(=O)([O-])OCC[N+](C)(C)C
> 500 µg/mL | 15.6 µg/mL (≈ 24.2 µM) |  |  | > 500 µg/mL | 15.6 µg/mL (≈ 24.2 µM) | C[N+](C)(C)CCOP(=O)([O-])OCCCCCCCCCCCCCCCCCCCCOP(=O)([O-])OCC[N+](C)(C)C
250 µg/mL | 62.5 µg/mL | > 500 µg/mL | 250 µg/mL | 125 µg/mL | 62.5 µg/mL | CCCCCCCCCCCCCCCCOP(=O)(O)O [HEXADECYL DIHYDROGEN PHOSPHATE]
> 500 µg/mL | > 500 µg/mL | > 500 µg/mL | > 500 µg/mL | > 500 µg/mL | > 500 µg/mL | OCCCCCCCCCCCCCCCCCCCCCCO

SMILES | MIC (Candida albicans [1]) | MIC (Cryptococcus neoformans [2]) | MIC (Aspergillus fumigatus) | MIC (Candida albicans [3]) | MIC (Candida albicans [4]) | MIC (Cryptococcus neoformans [5])
O=P(OCCCCCCCCCCCCCCCCOP(=O)(Oc1ccccc1)Oc1ccccc1)(Oc1ccccc1)Oc1ccccc1 | 125 µg/mL (≈ 173 µM) | 62.5 µg/mL (≈ 86.5 µM) | > 500 µg/mL | 250 µg/mL (≈ 346 µM) | 250 µg/mL (≈ 346 µM) | 125 µg/mL (≈ 173 µM)
O=P(OCCCCCCCCCCCCCCCCCCCCCCOP(=O)(Oc1ccccc1)Oc1ccccc1)(Oc1ccccc1)Oc1ccccc1 | 125 µg/mL (≈ 155 µM) | 125 µg/mL (≈ 155 µM) | > 500 µg/mL | 250 µg/mL (≈ 310 µM) | 250 µg/mL (≈ 310 µM) | 125 µg/mL (≈ 155 µM)
